{"data": "Experimental data gathered from unrelated publications", "FGFR4": "Fibroblast growth factor receptor 4 (FGFR4, Homo sapiens, UniProt P22455)", "note": "Protocols differ between the studies behind these lines."}
{"Structure (SMILES)": "CC(C)(C)c1nc2c(s1)c1nc(N)ncc1c1ccc(NS(=O)(=O)c3c(F)cccc3F)c(F)c12", "target": "FGFR4", "observed": "enzyme activity", "mode": "inhibitor", "technique": "radiometric", "concentration": "1 µM", "quantity": "remaining activity", "value": "104%"}
{"Structure (SMILES)": "COc1cc2nccc(Oc3ccc(NC(=O)c4c5n(n(-c6ccc(F)cc6)c4=O)CCCC5)cc3)c2cc1OC", "target": "FGFR4", "observed": "enzyme activity", "mode": "inhibitor", "concentration": "0.1 µM", "quantity": "inhibition", "value": "5%"}
{"Structure (SMILES)": "O=C(N1CCS(=O)(=O)CC1)N1C[C@H](c2ccc(OC(F)(F)F)cc2)C[C@H](c2nc(C3CC3)no2)C1", "target": "FGFR4", "observed": "cell-free assay", "technique": "competition with immobilised ligand", "concentration": "1 µM", "quantity": "remaining binding", "value": "100%"}
{"Structure (SMILES)": "COc1ccc(COc2ccc(Cc3cnc(N)nc3N)cc2OC)cc1", "target": "FGFR4", "observed": "cell-free assay", "concentration": "0.5 µM", "quantity": "remaining signal", "value": "99.7%"}
{"Structure (SMILES)": "CNC(=O)c1cc(Oc2ccc(NC(=O)Nc3ccc(Cl)c(C(F)(F)F)c3)cc2)ccn1", "target": "FGFR4", "observed": "enzyme activity", "mode": "inhibitor", "concentration": "10 µM", "quantity": "inhibition", "value": "47%"}
{"Structure (SMILES)": "CC(C)(O)c1cncc(-c2nc3ccc(F)cc3n2C2CC2)c1", "target": "FGFR4", "observed": "cell-free assay", "technique": "competition with immobilised ligand", "concentration": "1 µM", "quantity": "remaining binding", "value": "100%"}
{"Structure (SMILES)": "O=C(Nc1cnn(-c2csc(C(=O)NC3COC3)c2)c1)Nc1c(F)cccc1Cl", "target": "FGFR4", "observed": "enzyme activity", "mode": "inhibitor", "concentration": "5 µM", "quantity": "remaining activity", "value": "99.6%"}
{"Structure (SMILES)": "CN(C)C(=O)Cn1cc(-c2nc(C3(c4ccc(-c5cnc(N)nc5)cc4)CC3)no2)cn1", "target": "FGFR4", "observed": "cell-free assay", "technique": "competition with immobilised ligand", "concentration": "1 µM", "quantity": "remaining binding", "value": "100%"}
{"Structure (SMILES)": "CCN(CC)c1ccc(C2=NNC(=O)CC2C)cc1[N+](=O)[O-] (centres unmarked)", "target": "FGFR4", "observed": "enzyme activity", "mode": "inhibitor", "concentration": "10 µM", "quantity": "remaining activity", "value": "93%"}
{"Structure (SMILES)": "CN(C)CC#Cc1ccc(OCCCc2sc(N3CCc4cccc(C(=O)Nc5nc6ccccc6s5)c4C3)nc2C(=O)O)c(F)c1", "target": "FGFR4", "observed": "cell-free assay", "technique": "competition with immobilised ligand", "concentration": "1 µM", "quantity": "remaining binding", "value": "100%"}
{"Structure (SMILES)": "CC(C)(O)[C@H]1CC[C@H](Nc2ccc3ncc(-c4cccc(C(F)(F)F)c4)n3n2)CC1", "target": "FGFR4", "observed": "enzyme activity", "mode": "inhibitor", "concentration": "1 µM", "quantity": "remaining activity", "value": "108%"}
{"Structure (SMILES)": "O=C1Nc2ccc(Cl)cc2C1=Cc1cc(Cl)c(O)c(Cl)c1", "target": "FGFR4", "observed": "cell-free assay", "concentration": "0.5 µM", "quantity": "remaining signal", "value": "98%"}
{"Structure (SMILES)": "C=CC(=O)Nc1cc(Nc2nccc(Nc3cc(Cl)c(F)cc3C(C)(C)O)n2)c(OC)cc1N1CC[C@@H](N(C)C)C1", "target": "FGFR4", "observed": "enzyme activity", "mode": "inhibitor", "concentration": "1 µM", "quantity": "inhibition", "value": "2%"}
{"Structure (SMILES)": "CC/C(=N\\NC(=O)NCc1cccc(O)c1)c1ccc(O)c(C)c1O", "target": "Fibroblast growth factor receptor 4 (FGFR4, Homo sapiens, UniProt P22455, V550L)", "observed": "enzyme activity", "mode": "inhibitor", "concentration": "0.1 µM", "quantity": "inhibition", "value": "3.5%"}
{"Structure (SMILES)": "C[C@@]1(Cc2ccc(C#N)cc2)C(=O)N(c2cc(Cl)cc(Cl)c2)c2ncc(C(=O)NC3(c4nc(C5CCC5)no4)CC3)n21", "target": "FGFR4", "observed": "cell-free assay", "technique": "competition with immobilised ligand", "concentration": "1 µM", "quantity": "remaining binding", "value": "96%"}
{"Structure (SMILES)": "Cc1ccc(C(=O)Nc2ccc(CN3CCN(C)CC3)c(C(F)(F)F)c2)cc1C#Cc1cnc2cccnn12", "target": "FGFR4", "observed": "cell-free assay", "concentration": "23.5 nM", "quantity": "remaining signal", "value": "49%"}
{"Structure (SMILES)": "NS(=O)(=O)c1cc(NC(=O)C2(c3ccccc3Cl)CC2)ccc1Oc1cccc(Cl)c1", "target": "FGFR4", "observed": "cell-free assay", "technique": "competition with immobilised ligand", "concentration": "1 µM", "quantity": "remaining binding", "value": "100%"}
{"Structure (SMILES)": "COc1cc2ncnc(Nc3ccc(Oc4ccccc4)cc3C)c2cc1OC", "target": "FGFR4", "observed": "enzyme activity", "mode": "inhibitor", "concentration": "1 µM", "quantity": "inhibition", "value": "-3%"}
{"Structure (SMILES)": "N#CCCc1ccc2c(c1)-c1[nH]c3ccc([N+](=O)[O-])cc3c1CC(=O)N2", "target": "FGFR4", "observed": "cell-free assay", "concentration": "0.5 µM", "quantity": "remaining signal", "value": "89.1%"}
{"Structure (SMILES)": "Cc1cnc(NC2CCOCC2)nc1-n1cnc(C(=O)NC(CN)c2cc(F)cc(Cl)c2)c1 (centres unmarked)", "target": "FGFR4", "observed": "enzyme activity", "mode": "inhibitor", "technique": "radiometric", "concentration": "1 µM", "quantity": "remaining activity", "value": "105%"}
{"Structure (SMILES)": "Cc1cc(-n2nc(Cc3cc(F)cc(C(F)(F)F)c3)nc2C)ccc1C(N)=O", "target": "FGFR4", "observed": "cell-free assay", "technique": "competition with immobilised ligand", "concentration": "1 µM", "quantity": "remaining binding", "value": "100%"}
{"Structure (SMILES)": "CCN(CC)CCNC(=O)c1c(C)[nH]c(/C=C2\\C(=O)Nc3ccc(F)cc32)c1C", "target": "FGFR4", "observed": "enzyme activity", "mode": "inhibitor", "concentration": "0.3 µM", "quantity": "inhibition", "value": "-11%"}
{"Structure (SMILES)": "CNc1cccc2cc(C(=O)Nc3ccc(C(=O)O)cc3)c(=O)[nH]c12", "target": "FGFR4", "observed": "enzyme activity", "mode": "inhibitor", "concentration": "10 µM", "quantity": "inhibition", "value": "2.6%"}
